# Reference: ChEMBL document CHEMBL1146004, “Effect of substitution on novel tricyclic HIV-1 integrase inhibitors” (Bioorg Med Chem Lett, 2006)
# Columns and labels:
# [1] = system: Human immunodeficiency virus 1; assay: Antiviral activity against HIV1 3B in MT4 cell line; format: functional, organism-based; details: Human immunodeficiency virus 1, 3B
# Procedure, shortened: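 MT-4 cells infected with HIV-1 IIIB at moi 0.01 for 3 h, then ~1.5 × 10⁴ cells/well added to 5-fold serial drug dilutions (9 concentrations, triplicate) in culture medium; 37 °C for 5 days. Viability read by CellTiter-Glo chemiluminescence after 10 min lysis at room temperature; EC50 derived.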
# [2] = system: MT4; assay: Cytotoxicity against human MT4 cells; format: functional
# [3] = target: Human immunodeficiency virus type 1 integrase (Human immunodeficiency virus 1, UniProt Q7ZJM1); assay: Inhibition of HIV1 integrase strand transfer activity
# [4] = physchem; details: buffer, pH 2.2
# [5] = physchem; details: buffer, pH 7.3
# Chain of Human immunodeficiency virus type 1 integrase (Q7ZJM1 whole entry): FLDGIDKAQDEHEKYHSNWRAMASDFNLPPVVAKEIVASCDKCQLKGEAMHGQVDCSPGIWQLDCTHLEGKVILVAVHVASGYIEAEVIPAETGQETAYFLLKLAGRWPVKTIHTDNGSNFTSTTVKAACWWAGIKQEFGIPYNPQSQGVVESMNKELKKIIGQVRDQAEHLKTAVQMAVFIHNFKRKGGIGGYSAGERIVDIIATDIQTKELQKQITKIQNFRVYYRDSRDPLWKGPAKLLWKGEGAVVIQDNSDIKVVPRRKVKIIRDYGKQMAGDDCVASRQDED
Compound,EC50 [1] [nM],IC50 [3] [nM],solubility [4] [µM],solubility [5] [µM],CC50 [2] [nM]
COc1c2c(c(O)c3ncccc13)C(=O)N(Cc1ccc(F)cc1)C2SCCC(=O)N1CCNCC1 (configuration not stated),685,59,–,–,5250
CN(C)S(=O)(=O)Oc1c2c(c(O)c3ncccc13)C(=O)N(Cc1ccc(F)cc1)C21CC1,443,357,11,2.1,14200
COc1c2c(c(O)c3ncccc13)C(=O)N(Cc1ccc(F)cc1)C21CC1,124,7,49,26,3300
COc1c2c(c(O)c3ncccc13)C(=O)N(Cc1ccc(F)cc1)C2O (configuration not stated),256,36,–,–,9740
CC1c2c(c(O)c3ncccc3c2OS(=O)(=O)N(C)C)C(=O)N1Cc1ccc(F)cc1 (configuration not stated),8,815,11,2,755
C=C1c2c(c(O)c3ncccc3c2OC)C(=O)N1Cc1ccc(F)cc1,375,150,–,–,6100
C=C1c2c(c(O)c3ncccc3c2OS(=O)(=O)N(C)C)C(=O)N1Cc1ccc(F)cc1,52,420,< 1,< 1,1650

# Continued, in another order:
EC50 [1] [nM],IC50 [3] [nM],solubility [4] [µM],solubility [5] [µM],Compound,CC50 [2] [nM]
–,60,–,–,COc1c2c(c(O)c3ncccc13)C(=O)N(Cc1ccc(F)cc1)C2,5100
77,88,193,3,COc1c2c(c(O)c3ncccc13)C(=O)N(Cc1ccc(F)cc1)C2C (configuration not stated),1600
3400,295,–,–,COc1c2c(c(O)c3ncccc13)C(=O)N(Cc1ccc(F)cc1)C2SCCC(=O)O (configuration not stated),24000
–,255,7,< 2.3,CN(C)S(=O)(=O)Oc1c2c(c(O)c3ncccc13)C(=O)N(Cc1ccc(F)cc1)C2,1400
415,64,–,–,COc1c2c(c(O)c3ncccc13)C(=O)N(Cc1ccc(F)cc1)C2OC (configuration not stated),11400
430,310,–,–,COC(=O)CCSC1c2c(c(O)c3ncccc3c2OC)C(=O)N1Cc1ccc(F)cc1 (configuration not stated),2800
1110,210,–,–,COc1c2c(c(O)c3ncccc13)C(=O)N(Cc1ccc(F)cc1)C2(C)C,427
7500,80,< 1.4,< 1.4,O=C1c2c(c(O)c3ncccc3c2O)C(=O)N1Cc1ccc(F)cc1,19000
